Laboratory results as given in ChEMBL document CHEMBL3351576, “Five new quassinoids and cytotoxic constituents from the roots of Eurycoma longifolia” (Bioorg Med Chem Lett, 2014).
pIC50: −log10 of the molar value.

Columns and labels:
A549 [1] = experiment: Cytotoxicity against human A549 cells assessed as cell viability at 1 uM by SRB assay; type: functional; conditions: read-out: Activity
How it was run: (§1)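 Modified sulforhodamine B (SRB) protein-stain assay. Each human cancer line was exposed to 1, 10 and 100 µM of each isolated root constituent. The read-out is relative cell viability (%), reported as mean ± error.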

A549 [2] = experiment: Cytotoxicity against human A549 cells assessed as cell viability at 10 uM by SRB assay; type: functional; conditions: read-out: Activity; how it was run: as §1
A549 [3] = experiment: Cytotoxicity against human A549 cells assessed as cell viability at 100 uM by SRB assay; type: functional; conditions: read-out: Activity; how it was run: as §1
HeLa [4] = experiment: Cytotoxicity against human HeLa cells assessed as cell viability at 1 uM by SRB assay; type: functional; conditions: read-out: Activity; how it was run: as §1
HeLa [5] = experiment: Cytotoxicity against human HeLa cells assessed as cell viability at 10 uM by SRB assay; type: functional; conditions: read-out: Activity; how it was run: as §1
HeLa [6] = experiment: Cytotoxicity against human HeLa cells assessed as cell viability at 100 uM by SRB assay; type: functional; conditions: read-out: Activity; how it was run: as §1
HeLa [7] = experiment: Cytotoxicity against human HeLa cells by SRB assay; type: functional, cell-based

Row | SMILES | viability at 1 µM (A549 [1]) [%] | viability at 10 µM (A549 [2]) [%] | viability at 100 µM (A549 [3]) [%] | viability at 1 µM (HeLa [4]) [%] | viability at 10 µM (HeLa [5]) [%] | viability at 100 µM (HeLa [6]) [%] | pIC50 (HeLa [7])
1 | CC1=CC(=O)[C@@H](O)[C@]2(C)[C@H]3[C@@H](O)[C@H](O)[C@H](C)[C@]4(O)[C@@H](O)C(=O)O[C@H](C[C@@H]12)[C@]34C | 99.5 | 86.4 | 43.3 | 101 | 71.6 | 21 | 4.32
2 | CC1=CC(=O)O[C@H]1[C@@]1(C)C[C@H]2OC(=O)[C@H](O)[C@@]3(O)[C@@H](C)C(=O)C(O)=C1[C@@]23CO | 102 | 104 | 103 | 102 | 103 | 106 | –
3 | CC1=CC(=O)O[C@H]1[C@@]1(C)C[C@H]2OC(=O)[C@H](O)[C@@]3(O)[C@H](C)C(=O)C(O)=C1[C@@]23CO | 101 | 104 | 104 | 102 | 104 | 106 | –
4 | C=C1C(=O)C(O)=C2[C@@](C)([C@@H]3OC(=O)C=C3C)C[C@H]3OC(=O)[C@H](O)[C@]1(O)[C@@]23CO | 100 | 102 | 100 | 102 | 104 | 101 | –
5 | C[C@H]1[C@H]2OC(=O)[C@@H]1[C@]1(C)C(=O)C=C3[C@@](C)(O)C[C@H](O)[C@@H](O)[C@]3(C)C1[C@H]2O (some centres not stated) | 96.6 | 102 | 101 | 101 | 102 | 102 | –
6 | CC1=C2C[C@H]3OC(=O)[C@H](O)[C@@]4(O)[C@@H](C)[C@]5(O)C(=O)OC[C@]34C5[C@@]2(C)[C@H](O)[C@@H](O)C1 (some centres not stated) | 103 | 103 | 103 | 106 | 105 | 103 | –
7 | CC1=CC(=O)O[C@H]1[C@@]1(C)C[C@H]2OC(=O)[C@H](O)[C@@]3(O)[C@@H](C)[C@@H](O)[C@H](O)[C@H]1[C@@]23C | 102 | 102 | 100 | 104 | 104 | 103 | –
8 | CC1=CC(=O)[C@@H](O)[C@]2(C)[C@H]3[C@]4(O)OC[C@@]35[C@@H](C[C@@H]12)OC(=O)[C@H](O)[C@@]5(O)[C@]1(CO1)[C@H]4O | 96.2 | 102 | 99.1 | 101 | 101 | 61.7 | –
9 | C=C1C[C@H](O)[C@@H](O)[C@]2(C)[C@H]3[C@@H](O)[C@H](O)[C@H](C)[C@@H]4C(=O)O[C@H]([C@H](O)[C@@H]12)[C@]34C | 96.8 | 101 | 101 | 99.7 | 101 | 98.7 | –
10 | CC1=CC(=O)[C@@H](O)[C@]2(C)[C@H]3[C@@H](O)[C@H](O)[C@H](C)[C@]4(O)[C@@H](O)C(=O)O[C@H](C[C@@]12O)[C@]34C | 99.8 | 101 | 99.3 | 101 | 103 | 100 | –
11 | COc1cccc2c1C(=O)c1c(O)c3c(c(O)c1C2=O)C[C@@](O)(C(=O)CO)C[C@@H]3O[C@H]1C[C@H](N)[C@@H](O)[C@H](C)O1 [EPIRUBICIN] | – | 0.61 | – | – | 24.3 | – | –
12 | CC1=CC(=O)[C@@H](O)[C@@]2(C)[C@H]1CC(=O)[C@@]1(C)[C@H]3C(=O)O[C@H]([C@@H]3C)[C@H](O)[C@@H]12 [EURYCOMALACTONE] | 101 | 71.5 | 41.5 | 105 | 77.7 | 44.5 | –
13 | C=C1[C@@H](O)[C@@]2(O)OC[C@]34[C@H]2[C@@]2(C)[C@H](O)C(=O)C=C(C)[C@@H]2C[C@H]3OC(=O)[C@H](O)[C@@]14O [EURYCOMANONE] | 96.8 | 101 | 87.2 | 101 | 97.5 | 47 | –
14 | CC1=CC(=O)[C@@H](O)[C@@]2(C)[C@H]1[C@@H](O)[C@H]1OC(=O)C3[C@@H](C)[C@H](O)[C@H](O)[C@H]2[C@]31C (some centres not stated) [LONGILACTONE] | 99.7 | 99.8 | 66.1 | 101 | 102 | 66.9 | –
15 | CC1=CC(=O)[C@@H](O)[C@]2(C)[C@H]3[C@]4(O)OC[C@@]35[C@@H](C[C@@H]12)OC(=O)[C@H](O)[C@@]5(O)[C@H](C)[C@H]4O [PASAKBUMIN C] | 99.2 | 101 | 99.8 | 99.8 | 102 | 101 | –
